In general, IC50 refers to the point on the concentration scale where inhibition reaches its midpoint. Read a low IC50 as greater potency. A word on the inhibition: it is the share of the control response that was lost under treatment.

Active and inactive are the calls of the source. The calls are words filed in the database; no cut-off is given here.

This is an account of results in ChEMBL document CHEMBL1157719, “1-Indol-1-yl-propan-2-ones and related heterocyclic compounds as dual inhibitors of cytosolic phospholipase A(2)alpha and fatty acid amide hydrolase” (Bioorg Med Chem, 2010).

The target in assay [1] is T1, Fatty-acid amide hydrolase 1 (Rattus norvegicus, UniProt P97612).
T1 sequence (P97612 whole entry): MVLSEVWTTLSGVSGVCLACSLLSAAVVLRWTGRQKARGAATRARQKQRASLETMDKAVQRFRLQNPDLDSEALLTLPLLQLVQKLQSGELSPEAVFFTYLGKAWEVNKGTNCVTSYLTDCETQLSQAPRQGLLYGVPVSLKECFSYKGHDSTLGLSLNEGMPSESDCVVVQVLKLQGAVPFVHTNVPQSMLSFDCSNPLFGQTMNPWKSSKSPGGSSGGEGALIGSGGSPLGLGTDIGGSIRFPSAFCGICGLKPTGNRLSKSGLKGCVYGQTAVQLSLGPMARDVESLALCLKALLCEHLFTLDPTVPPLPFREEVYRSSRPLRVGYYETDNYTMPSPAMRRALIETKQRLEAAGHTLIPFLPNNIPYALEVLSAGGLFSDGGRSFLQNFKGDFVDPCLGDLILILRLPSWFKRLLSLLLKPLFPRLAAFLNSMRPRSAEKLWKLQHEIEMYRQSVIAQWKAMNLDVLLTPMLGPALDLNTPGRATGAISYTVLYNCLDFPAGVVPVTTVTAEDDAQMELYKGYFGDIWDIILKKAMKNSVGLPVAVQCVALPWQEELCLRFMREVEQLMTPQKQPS
Kind of assay: Inhibition of FAAH from rat brain microsomes by RP-HPLC.

The nature of assay [2]: inhibition of MAGL up to 10 uM. An outline of the steps: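 MAGL set up like the FAAH assay, using pyrene-labelled substrate 1,3-dihydroxypropan-2-yl 4-pyren-1-ylbutanoate; product measured by RP-HPLC with fluorescence detection; highest test concentration 10 μM.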
For assay [3], the target named is T2, Fatty-acid amide hydrolase 1 (Rattus norvegicus) (UniProt P97612).
T2 sequence (whole entry): T1 sequence (P97612 whole entry)
The experiment in a line: Inhibition of FAAH from rat brain microsomes at 10 uM by RP-HPLC. The gist of the method:
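Rat brain microsomes as FAAH source; substrate N-(2-hydroxyethyl)-4-pyren-1-ylbutanamide 100 μM solubilized with Triton X-100 0.2%. Incubated 45 min, then stopped with acetonitrile/methanol plus internal standard 6-pyren-1-ylhexanoic acid. Released 4-pyren-1-ylbutanoic acid quantified directly by RP-HPLC with fluorescence (ex 340, em 380 nm), with vs without inhibitor. Inhibitor max 10 μM; IC50 means of at least two independent determinations.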

Compound `CCCCCCCCc1ccc(OCC(=O)Cn2nnc3ccc(C(=O)O)cc32)cc1` gave an IC50 in assay [1] of 200 nM. The inhibition entry in assay [2] is “inactive”.

Turning to `CCCCCCCCc1ccc(OCC(=O)Cn2cnc3ccc(C(=O)O)cc32)cc1`, the half-maximal inhibitory concentration (IC50) in assay [1] was found to be 3100 nM. For the same compound, the inhibition result in assay [2] is “inactive”.

As to `CCCCCCCCc1ccc(OCC(=O)Cn2cc(C(=O)O)c3cc(C(=O)O)ccc32)cc1`, the inhibition result in assay [3] and in assay [2] was “inactive” each time.

In turn, `CCCCCCCCc1ccc(OCC(=O)Cn2ncc3cc(C(=O)O)ccc32)cc1` showed an IC50 in assay [1] of 160 nM. In addition, the inhibition result in assay [2] was “inactive”.

`CCCCCCCCc1ccc(OCC(=O)Cn2cc(C=O)c3cc(C(=O)O)ccc32)cc1`: the inhibition entry in assay [3] and in assay [2] was “inactive” each time.

As to `CCCCCCCCc1ccc(OCC(=O)Cn2ccc3cc(C(=O)O)ccc32)cc1`, the midpoint of inhibition in assay [1], the IC50, lay at 2800 nM. The inhibition entry in assay [2] is “inactive”.

`CCCCCCCCCCOc1ccc(OCC(=O)COc2ccc(C(=O)O)cc2)cc1` gave an IC50 in assay [1] of 59 nM. For the same compound, the inhibition result in assay [2] is “inactive”.

In the case of `CCCCCCCCc1ccc(OCC(=O)Cn2cc(C(C)(C)C)c3cc(C(=O)O)ccc32)cc1`, the inhibition result in assay [3] and in assay [2] was “inactive” throughout.

As to `CCCCC/C=C\C/C=C\C/C=C\C/C=C\CCCC(=O)C(F)(F)F` [ARACHIDONYL TRIFLUOROMETHYLKETONE], it took 3700 nM to reach half-maximal inhibition in assay [1] (IC50). In addition, the inhibition result in assay [2] was “inactive”.

On to `CCCCCCCCc1ccc(OCC(=O)Cn2ncc3ccc(C(=O)O)cc32)cc1`, for which the concentration for half-maximal inhibition (IC50) in assay [1] was greater than 10000 nM. In assay [3], this compound came in with an inhibition of 23%. Moreover, the inhibition entry in assay [2] is “inactive”.

On to `CCCCCCCCc1ccc(OCC(=O)Cn2cnc3cc(C(=O)O)ccc32)cc1`, for which the IC50 in assay [1] turned out to be 610 nM. Moreover, the inhibition entry in assay [2] was “inactive”.

On to `CCCCCCCCc1ccc(OCC(=O)Cn2ccc3ccc(C(=O)O)cc32)cc1`, for which the inhibition entry in assay [3] and in assay [2] was “inactive” each time.

Regarding `CCCCCCCCc1ccc(OCC(=O)Cn2cc(C(=O)OC)c3cc(C(=O)O)ccc32)cc1`, the inhibition entry in assay [3] and in assay [2] was “inactive” each time.

`CCCCCCCCc1ccc(OCC(=O)Cn2cc(Cl)c3cc(C(=O)O)ccc32)cc1`: the inhibition result in assay [3] and in assay [2] was “inactive” in each case.

Take `CCCCCCCCc1ccc(OCC(=O)Cn2nnc3cc(C(=O)O)ccc32)cc1`: in assay [1], the IC50 is 140 nM. In assay [2], the inhibition entry is “inactive”.

In turn, `CCCCCCCCc1ccc(OCC(=O)Cn2ccc3cc(C(N)=O)ccc32)cc1` returned an IC50 in assay [1] of 6400 nM. Further, the inhibition result in assay [2] was “inactive”.

As to `CCCCCCCCc1ccc(OCC(=O)Cn2ccc3cc(C=O)ccc32)cc1`, in assay [1], the IC50 is greater than 10000 nM. In assay [3], this compound returned an inhibition of 45%. Moreover, the inhibition entry in assay [2] is “inactive”.

Take `CCCCCCCCc1ccc(OCC(=O)Cn2cc(C#N)c3cc(C(=O)O)ccc32)cc1`: the inhibition entry in assay [3] and in assay [2] was “inactive” throughout.
